Measured values as given in ChEMBL document CHEMBL1123529, “Analogues of substance P. Peptides containing D-amino acid residues in various positions of substance P and displaying agonist or receptor selective antagonist effects” (1986).
Where a SMILES comes first, the peptide text is derived from it. [ ]: non-standard residue; d: D form. The star is where a group is joined. Cbz = O=C(OCc1ccccc1)*

Assays:
[1] = target: Substance-P receptor (Cavia porcellus) (UniProt P30547); assay: Antagonistic activity against Substance P(6-11) receptor in guinea pig ileum at concentration of 1 uM.; format: functional, tissue-based
Summary of the method: (§1)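 Distal ileum from Dunkin-Hartley guinea pigs (300-350 g, both sexes) in a Krebs organ bath at 37 °C, gassed with 95% O2/5% CO2. Agonist (SP or SP(6-11)) dose-response curves run on a 3-min cycle with 1-min contact, with and without antagonist. Dose ratio = agonist EC50 with antagonist / EC50 alone. At least two preparations per compound; ratios below 2 taken as insignificant.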

[2] = target: Substance-P receptor (Cavia porcellus) (UniProt P30547); assay: Evaluated in vitro for percent agonist activity in guinea pig ileum (substance P receptor); format: functional, tissue-based
[3] = target: Substance-P receptor (Cavia porcellus) (UniProt P30547); assay: Antagonistic activity against Substance P(6-11) receptor in guinea pig ileum at concentration of 10 uM.; format: functional, tissue-based; summary of the method: as §1
[4] = target: Substance-P receptor (Cavia porcellus) (UniProt P30547); assay: Antagonistic activity against Substance P in guinea pig ileum at concentration of 1 uM.; format: functional, tissue-based; summary of the method: as §1
[5] = target: Substance-P receptor (Cavia porcellus) (UniProt P30547); assay: Antagonistic activity against Substance P in guinea pig ileum at concentration of 10 uM.; format: functional, tissue-based; summary of the method: as §1
[6] = target: Metabotropic glutamate receptor 3 (Rattus norvegicus) (UniProt P31422); assay: Antagonistic activity against Glutamate receptor in rat spinal cord at concentration of 50 uM.; format: functional, tissue-based
Summary of the method: (§2)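 Neonatal hemisectioned spinal cord from Wistar rats (Alderley Park strain, 2-7 days old), anaesthetised with intraperitoneal urethane (25% w/v, […]) and then decapitated. Cord superfused with oxygenated medium at 1 mL/min. Agonist (SP, SP(6-11), glutamate or carbachol) applied as 2-mL doses in the superfusate. Antagonist superfused for at least 15 min before agonists were retested. Read-out: % change in ventral root–cord DC potential response amplitude.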

[7] = target: Substance-P receptor (Rattus norvegicus) (UniProt P14600); assay: Antagonistic activity against Substance P(6-11) receptor in rat spinal cord at concentration of 50 uM.
[8] = target: Substance-P receptor (Rattus norvegicus) (UniProt P14600); assay: Antagonistic activity against Substance P receptor in rat spinal cord at concentration of 25 uM.
[9] = target: Substance-P receptor (Cavia porcellus) (UniProt P30547); assay: Antagonistic activity against Substance P(6-11) receptor in guinea pig ileum at concentration of 5 uM.; format: functional, tissue-based; summary of the method: as §1
[10] = target: Metabotropic glutamate receptor 3 (Rattus norvegicus) (UniProt P31422); assay: Antagonistic activity against Glutamate receptor in spinal rat cord at concentration of 25 uM.; format: functional; summary of the method: as §2
[11] = target: Substance-P receptor (Rattus norvegicus) (UniProt P14600); assay: Antagonistic activity against Substance P(6-11) receptor in rat spinal cord at concentration of 25 uM.
[12] = target: Substance-P receptor (Rattus norvegicus) (UniProt P14600); assay: Antagonistic activity against Substance P receptor in rat spinal cord at concentration of 5 uM.
[13] = target: Substance-P receptor (Rattus norvegicus) (UniProt P14600); assay: Antagonistic activity against Substance P receptor in rat spinal cord at concentration of 50 uM.
[14] = target: Metabotropic glutamate receptor 3 (Rattus norvegicus) (UniProt P31422); assay: Antagonistic activity against Glutamate receptor in spinal rat cord at concentration of 5 uM.; format: functional; summary of the method: as §2
[15] = target: Substance-P receptor (Rattus norvegicus) (UniProt P14600); assay: Antagonistic activity against Substance P(6-11) receptor in rat spinal cord at concentration of 5 uM.
[16] = target: Substance-P receptor (Cavia porcellus) (UniProt P30547); assay: Antagonistic activity against Substance P receptor in guinea pig ileum at concentration of 5 uM.; format: functional, tissue-based; summary of the method: as §1
[17] = target: Substance-P receptor (Cavia porcellus) (UniProt P30547); assay: Antagonistic activity against Substance P receptor in guinea pig ileum at concentration of 50 uM.; format: functional, tissue-based; summary of the method: as §1
[18] = target: Substance-P receptor (Cavia porcellus) (UniProt P30547); assay: Antagonistic activity against Substance P(6-11) receptor in guinea pig ileum at concentration of 50 uM.; format: functional, tissue-based; summary of the method: as §1
[19] = target: Substance-P receptor (Rattus norvegicus) (UniProt P14600); assay: Antagonistic activity against Substance P(6-11) receptor in rat spinal cord at concentration of 10 uM.
[20] = target: Metabotropic glutamate receptor 3 (Rattus norvegicus) (UniProt P31422); assay: Antagonistic activity against Glutamate receptor in rat spinal cord at concentration of 25 uM.; format: functional, tissue-based; summary of the method: as §2
[21] = target: Metabotropic glutamate receptor 3 (Rattus norvegicus) (UniProt P31422); assay: Antagonistic activity against Glutamate receptor in rat spinal cord at concentration of 10 uM.; format: functional, tissue-based
Summary of the method: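 Cord superfused with oxygenated medium at 1 mL/min. Agonist (SP, SP(6-11), glutamate or carbachol) applied as 2-mL doses in the superfusate. Antagonist superfused for at least 15 min before agonists were retested. Read-out: % change in ventral root–cord DC potential response amplitude.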

Sequence of Substance-P receptor (Cavia porcellus) (P30547 whole entry): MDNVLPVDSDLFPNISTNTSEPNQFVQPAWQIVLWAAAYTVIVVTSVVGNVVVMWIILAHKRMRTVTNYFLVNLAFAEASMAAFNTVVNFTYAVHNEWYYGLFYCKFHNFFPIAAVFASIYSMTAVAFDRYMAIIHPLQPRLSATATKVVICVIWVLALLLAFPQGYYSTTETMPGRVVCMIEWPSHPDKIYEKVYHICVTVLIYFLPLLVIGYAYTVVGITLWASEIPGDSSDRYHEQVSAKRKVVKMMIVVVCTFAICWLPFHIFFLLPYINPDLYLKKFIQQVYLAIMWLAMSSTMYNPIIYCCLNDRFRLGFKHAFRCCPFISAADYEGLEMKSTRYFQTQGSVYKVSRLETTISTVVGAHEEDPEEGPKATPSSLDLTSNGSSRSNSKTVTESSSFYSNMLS
Sequence of Metabotropic glutamate receptor 3 (Rattus norvegicus) (P31422 23-879 limits assumed): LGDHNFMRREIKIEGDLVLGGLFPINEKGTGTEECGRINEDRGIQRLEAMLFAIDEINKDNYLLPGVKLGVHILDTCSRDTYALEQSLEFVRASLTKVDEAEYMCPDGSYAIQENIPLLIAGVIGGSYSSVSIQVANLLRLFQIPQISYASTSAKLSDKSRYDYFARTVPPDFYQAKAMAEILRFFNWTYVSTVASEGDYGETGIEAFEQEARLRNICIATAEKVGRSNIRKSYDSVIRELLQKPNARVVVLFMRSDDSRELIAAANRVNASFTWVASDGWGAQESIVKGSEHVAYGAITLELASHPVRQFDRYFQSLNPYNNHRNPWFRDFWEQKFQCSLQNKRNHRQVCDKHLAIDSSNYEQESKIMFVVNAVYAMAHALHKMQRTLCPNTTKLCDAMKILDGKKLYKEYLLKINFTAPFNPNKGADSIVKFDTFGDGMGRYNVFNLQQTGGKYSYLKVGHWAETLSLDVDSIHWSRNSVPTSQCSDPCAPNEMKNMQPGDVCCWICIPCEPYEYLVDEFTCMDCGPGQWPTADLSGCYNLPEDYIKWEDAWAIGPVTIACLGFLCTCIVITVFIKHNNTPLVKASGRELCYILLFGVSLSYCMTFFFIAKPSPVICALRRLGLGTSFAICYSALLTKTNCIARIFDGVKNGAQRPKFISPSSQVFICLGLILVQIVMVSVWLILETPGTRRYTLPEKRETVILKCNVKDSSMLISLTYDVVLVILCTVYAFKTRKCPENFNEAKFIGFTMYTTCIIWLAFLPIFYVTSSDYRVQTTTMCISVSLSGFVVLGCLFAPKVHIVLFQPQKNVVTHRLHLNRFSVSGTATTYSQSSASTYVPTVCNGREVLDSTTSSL
Sequence of Substance-P receptor (Rattus norvegicus) (P14600 whole entry, looked up): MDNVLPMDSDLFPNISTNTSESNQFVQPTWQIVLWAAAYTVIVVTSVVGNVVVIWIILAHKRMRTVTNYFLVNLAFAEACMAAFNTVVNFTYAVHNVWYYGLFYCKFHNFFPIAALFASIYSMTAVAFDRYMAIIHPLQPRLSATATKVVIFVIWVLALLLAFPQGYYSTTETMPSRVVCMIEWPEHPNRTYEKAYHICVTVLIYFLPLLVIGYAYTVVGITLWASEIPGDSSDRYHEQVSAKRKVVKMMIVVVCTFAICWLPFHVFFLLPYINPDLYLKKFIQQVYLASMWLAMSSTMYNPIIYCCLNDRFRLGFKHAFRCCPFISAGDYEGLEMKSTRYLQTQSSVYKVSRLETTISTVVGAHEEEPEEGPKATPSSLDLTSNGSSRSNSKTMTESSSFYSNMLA

SP [2] [%]	Activity [3] [dose ratio]	Change in amplitude response [6] [%]	Change in amplitude response [7] [%]	Activity [9] [dose ratio]	Change in amplitude response [11] [%]	Change in amplitude response [12] [%]	Change in amplitude response [13] [%]	Change in amplitude response [15] [%]	Activity [16] [dose ratio]	Change in amplitude response [19] [%]	SMILES	further results
0	18										CSCC[C@@H](NC(=O)[C@H](CC(C)C)NC(=O)CNC(=O)[C@H](Cc1c[nH]c2ccccc12)NC(=O)[C@@H](Cc1c[nH]c2ccccc12)NC(=O)[C@H](CCC(N)=O)NC(=O)[C@H](CCC(N)=O)NC(=O)[C@@H]1CCCN1C(=O)[C@H](CCCCNC(=O)OCc1ccccc1)NC(=O)[C@@H]1CCCN1C(=O)[C@H](CCCN=C(N)N)NC(=O)OCc1ccccc1)C(=O)O	Activity [1]: 1.8 dose ratio; Activity [4]: 1.1 dose ratio; Activity [5]: 14.6 dose ratio
		27	-87	8.1	-87	32	-19	-42			COC(=O)[C@@H](CCSC)NC(=O)[C@H](CC(C)C)NC(=O)[C@@H](Cc1c[nH]c2ccccc12)NC(=O)[C@H](Cc1c[nH]c2ccccc12)NC(=O)[C@@H](Cc1c[nH]c2ccccc12)NC(=O)[C@H](CCC(N)=O)NC(=O)[C@H](CCC(N)=O)NC(=O)[C@@H]1CCCN1C(=O)[C@H](CCCCN)NC(=O)[C@@H]1CCCN1C(=O)[C@@H](N)CCCN=C(N)N	Change in amplitude response [8]: 21%; Change in amplitude response [10]: 29%; Change in amplitude response [14]: -3%
0		-37	-86	< 2		12	-9	-46	< 2		COC(=O)[C@H](CCSC)NC(=O)[C@@H]1CCCN1C(=O)[C@H]1CCCN1C(=O)[C@H](Cc1ccccc1)NC(=O)[C@H](Cc1ccccc1)NC(=O)[C@H](CCC(N)=O)NC(=O)[C@H](CCC(N)=O)NC(=O)[C@@H]1CCCN1C(=O)[C@H](CCCCNC(=O)OCc1ccccc1)NC(=O)[C@@H]1CCCN1C(=O)[C@H](CCCN=C(N)N)NC(=O)OCc1ccccc1	
0		-36	-22				-30				COC(=O)[C@H](CCSC)NC(=O)[C@@H](NC(=O)[C@H](NC(=O)[C@H](Cc1ccccc1)NC(=O)[C@H](Cc1ccccc1)NC(=O)[C@H](CCC(N)=O)NC(=O)[C@H](CCC(N)=O)NC(=O)[C@@H]1CCCN1C(=O)[C@H](CCCCNC(=O)OCc1ccccc1)NC(=O)[C@@H]1CCCN1C(=O)[C@H](CCCN=C(N)N)NC(=O)OCc1ccccc1)C(C)C)C(C)C	Activity [17]: < 2 dose ratio; Activity [18]: < 2 dose ratio
0	90	11	-75		-77		8.3			-33	COC(=O)[C@@H](CCSC)NC(=O)[C@H](CC(C)C)NC(=O)CNC(=O)[C@@H](Cc1c[nH]c2ccccc12)NC(=O)[C@@H](Cc1c[nH]c2ccccc12)NC(=O)[C@H](CCC(N)=O)NC(=O)[C@H](CCC(N)=O)NC(=O)[C@@H]1CCCN1C(=O)[C@H](CCCCNC(=O)OCc1ccccc1)NC(=O)[C@@H]1CCCN1C(=O)[C@H](CCCN=C(N)N)NC(=O)OCc1ccccc1 (Cbz-RPK(Cbz)PQQ[dW][dW]GL[dM]-OMe)	Change in amplitude response [20]: -13%; Change in amplitude response [21]: -3%
		-18		< 2		11	-29	-13	< 2	-62	COC(=O)[C@@H](CCSC)NC(=O)[C@H](CC(C)C)NC(=O)[C@@H](Cc1c[nH]c2ccccc12)NC(=O)[C@H](Cc1c[nH]c2ccccc12)NC(=O)[C@@H](Cc1c[nH]c2ccccc12)NC(=O)[C@H](CCC(N)=O)NC(=O)[C@H](CCC(N)=O)NC(=O)[C@@H]1CCCN1C(=O)[C@H](CCCCNC(=O)OCc1ccccc1)NC(=O)[C@@H]1CCCN1C(=O)[C@@H](N)CCCN=C(N)N	
